Results reported in ChEMBL document CHEMBL5131497, “Design, Synthesis, and Characterization of TNP-2198, a Dual-Targeted Rifamycin-Nitroimidazole Conjugate with Potent Activity against Microaerophilic and Anaerobic Bacterial Pathogens” (J Med Chem, 2022).
Converted amounts (≈) assume the structure as drawn.

How the values were obtained:
Gardnerella vaginalis [1] = test: Antibacterial activity against Gardnerella vaginalis clinical isolate China; assay type: functional
Helicobacter pylori [2] = test: Antibacterial activity against metronidazole-resistant Helicobacter pylori CB1573 harboring rdxAR16S mutant measured after 5 days by agar dilution method; assay type: functional; conditions: CB1573, 120 h, time 5 day
In short: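 Agar dilution per CLSI. Wild-type ATCC 700392 (CB1531) and its derivatives carry defined resistance determinants. Drugs, alone or in 1:1 molar mixtures, were diluted 2-fold from 100× stocks into Mueller–Hinton agar with aged (≥2 weeks) sheep blood (5% v/v). MIC read after 5 days at 35 °C under microaerobic conditions from a campylobacter gas-generating system.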

Clostridioides difficile [3] = test: Antibacterial activity against Clostridioides difficile CB1921 ATCC BAA1382 measured after 3 days; assay type: functional; conditions: CB1921 ATCC BAA1382, 72 h, time 3 day
Clostridioides difficile [4] = test: Antibacterial activity against rifampicin/fluoroquinolone-resistant Clostridioides difficile CB1942 harboring rpoBQ489K/gyrAD71Y/T82A mutant measured after 3 days; assay type: functional; conditions: CB1942, 72 h, time 3 day
Bacteroides fragilis = test: Antibacterial activity against metronidazole-resistant Bacteroides fragilis MMX 3387; assay type: functional
Bifidobacterium longum = test: Antibacterial activity against Bifidobacterium longum ATCC 15707; assay type: functional
Fusobacterium nucleatum = test: Antibacterial activity against Fusobacterium nucleatum ATCC 25586; assay type: functional
Gardnerella vaginalis [5] = test: Antibacterial activity against Gardnerella vaginalis ATCC 49145; assay type: functional
Peptostreptococcus sp. = test: Antibacterial activity against Peptostreptococcus magnus ATCC 14956; assay type: functional
Prevotella bivia = test: Antibacterial activity against Prevotella bivia ATCC 29303/MMX 5718; assay type: functional
Prevotella disiens = test: Antibacterial activity against Prevotella disiens MMX 3446; assay type: functional
[6] = Half life in C57BL/6 mouse at 20 mg/kg, po; assay type: ADME, organism-based; conditions: in vivo
In short: (§1)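 Single-dose PK of TNP-2198 was run in C57BL/6 mice (IV 5 mg/kg; PO 20 mg/kg) and beagle dogs (IV 5 mg/kg; PO 25 mg/kg). Terminal half-life (h) was derived from plasma profiles, together with Tmax, Vdss, CL, AUC and oral bioavailability.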

[7] = Clearance in C57BL/6 mouse at 5 mg/kg, iv; assay type: ADME, organism-based; conditions: in vivo
In short: (§2)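 Plasma PK after single intravenous or oral dosing. Mice C57BL/6 at 5 mg/kg IV or 20 mg/kg PO; Sprague–Dawley rats at 10 mg/kg IV or 50 mg/kg PO; beagle dogs at 5 mg/kg IV or 25 mg/kg PO. AUC reported in ng·h/mL. Clearance from the IV arms in mL/min·kg.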

[8] = AUC in C57BL/6 mouse at 5 mg/kg, iv; assay type: ADME, organism-based; set-up: dose 5 mg/kg, route iv; conditions: in vivo; in short: as §2
[9] = Half life in Sprague-Dawley rat at 10 mg/kg, iv; assay type: ADME, organism-based; conditions: in vivo
[10] = Clearance in Sprague-Dawley rat at 10 mg/kg, iv; assay type: ADME, organism-based; conditions: in vivo; in short: as §2
[11] = Half life in Beagle dog at 25 mg/kg, po; assay type: ADME, organism-based, Canis lupus familiaris; conditions: in vivo; in short: as §1
[12] = Oral bioavailability in Beagle dog at 25 mg/kg; assay type: ADME, organism-based, Canis lupus familiaris; conditions: in vivo
[13] = Drug distribution in Sprague-Dawley rat plasma measured at 12 hrs; assay type: ADME, cell-free
In short: (§3)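 Sprague–Dawley rats were dosed with TNP-2198. Concentrations were measured in plasma (ng/mL) and in tissues or contents (ng/g) at 0.5, 2, 6, 12 and 24 h after dosing. Values below the limit of quantification are reported as BLOQ.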

[14] = Drug distribution in Sprague-Dawley rat plasma measured at 24 hrs; assay type: ADME, cell-free; conditions: BLD = below limit of detection; in short: as §3
[15] = Drug distribution in Sprague-Dawley rat vaginal secretion measured at 0.5 hrs; assay type: ADME, tissue-based, Vaginal fluid; conditions: female, read-out: Ct; in short: as §3
[16] = Drug distribution in Sprague-Dawley rat vaginal secretion measured at 6 hrs; assay type: ADME, tissue-based, Vaginal fluid; conditions: female, read-out: Ct; in short: as §3
[17] = Drug distribution in Sprague-Dawley rat vaginal secretion measured at 12 hrs; assay type: ADME, tissue-based, Vaginal fluid; conditions: female, read-out: Ct; in short: as §3
[18] = Drug distribution in Sprague-Dawley rat vaginal secretion measured at 24 hrs; assay type: ADME, tissue-based, Vaginal fluid; conditions: female, read-out: Ct; in short: as §3
[19] = Drug distribution in Sprague-Dawley rat vaginal tissue measured at 2 hrs; assay type: ADME, tissue-based, Vagina; conditions: female, read-out: Ct; in short: as §3
[20] = Drug distribution in Sprague-Dawley rat gums measured at 6 hrs; assay type: ADME, tissue-based, Gingiva; conditions: read-out: Ct; in short: as §3
[21] = Drug distribution in Sprague-Dawley rat stomach content measured at 0.5 hrs; assay type: ADME, tissue-based; conditions: read-out: Ct; in short: as §3
[22] = Drug distribution in Sprague-Dawley rat stomach content measured at 12 hrs; assay type: ADME, tissue-based; conditions: read-out: Ct; in short: as §3
[23] = Drug distribution in Sprague-Dawley rat stomach tissue measured at 0.5 hrs; assay type: ADME, tissue-based; conditions: read-out: Ct; in short: as §3
[24] = Drug distribution in Sprague-Dawley rat stomach tissue measured at 12 hrs; assay type: ADME, tissue-based; conditions: read-out: Ct; in short: as §3
[25] = Drug distribution in Sprague-Dawley rat large intestine content measured at 24 hrs; assay type: ADME, tissue-based; conditions: read-out: Ct; in short: as §3
[26] = Drug distribution in Sprague-Dawley rat large intestine tissue measured at 2 hrs; assay type: ADME, tissue-based; conditions: read-out: Ct; in short: as §3
[27] = Drug distribution in Sprague-Dawley rat large intestine tissue measured at 24 hrs; assay type: ADME, tissue-based; conditions: read-out: Ct; in short: as §3
Helicobacter pylori [28] = test: Resistance development in Helicobacter pylori MMX 3719 assessed as spontaneous resistance frequency using at 1.90 x 10^8 CFU inoculum at 0.5 ug/ml; assay type: functional; conditions: dose 0.5 µg/ml
In short: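 H. pylori MMX 3719 exposed to 0.5, 1, 2 and 4 µg/mL drug with an inoculum of 1.90×10^8 CFU at each level. Two independent tests were run, and resistant colonies were counted and averaged. A spontaneous resistance frequency was reported for each concentration, and the MPC was taken across the concentrations tested.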

Gardnerella vaginalis [29] = test: Resistance development in Gardnerella vaginalis MMX 5973 assessed as spontaneous resistance frequency using at 4.50 x 10^8 CFU inoculum at 0.5 ug/ml; assay type: functional; conditions: dose 0.5 µg/ml
In short: (§4)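 Resistant colonies were counted at each drug concentration in two separate tests (test 1, test 2) and averaged. The spontaneous resistance frequency was taken from the mean colony count relative to the inoculum plated. Drug levels tested were 0.5, 1, 2 and 4 µg/mL, and a mutation prevention concentration (MPC) was also reported.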

Gardnerella vaginalis [30] = test: Resistance development in Gardnerella vaginalis MMX 5973 assessed as spontaneous resistance frequency using at 4.50 x 10^8 CFU inoculum at 4 ug/ml; assay type: functional; conditions: dose 4 µg/ml; in short: as §4
Clostridioides difficile [31] = test: Resistance development in Clostridioides difficile MMX 4381 assessed as mutation prevention concentration using at 1.90 x 10^8 CFU inoculum; assay type: functional; conditions: dose 0.5 µg/ml
Helicobacter pylori [32] = test: Antibacterial activity against Helicobacter pylori infected in C57/BL6 mouse assessed as bacterial load in stomach at 15 mg/kg administered twice daily via oral gavage starting from 7 days post inoculation and administered for 7 days (reference value: 5.25 log10CFU); assay type: functional; conditions: time 7 day

## CO[C@H]1/C=C/O[C@@]2(C)Oc3c(C)c(O)c4c(c3C2=O)C2=NC3(CCN(CCn5c([N+](=O)[O-])cnc5C)CC3)NC2=C(NC(=O)/C(C)=C\C=C\[C@H](C)[C@H](O)[C@@H](C)[C@@H](O)[C@@H](C)[C@H](OC(C)=O)[C@@H]1C)C4=O [RIFASUTENIZOL]
Gardnerella vaginalis [1]
  MIC: ≤ 0.004 µg/mL
  MIC90: 0.06 µg/mL (≈ 0.0636 µM)
Helicobacter pylori [2]
  MIC: ≤ 0.002 µg/mL
Clostridioides difficile [3]
  MIC: ≤ 0.002 µg/mL
Clostridioides difficile [4]
  MIC: 0.06 µg/mL (≈ 0.0636 µM)
Bacteroides fragilis
  MIC: 0.015 µg/mL (≈ 0.0159 µM)
Bifidobacterium longum
  MIC: 0.015 µg/mL (≈ 0.0159 µM)
Fusobacterium nucleatum
  MIC: 0.001 µg/mL (≈ 0.00106 µM)
Gardnerella vaginalis [5]
  MIC: 0.004 µg/mL (≈ 0.00424 µM)
Peptostreptococcus sp.
  MIC: 0.0005 µg/mL (≈ 0.00053 µM)
Prevotella bivia
  MIC: 0.015 µg/mL (≈ 0.0159 µM)
Prevotella disiens
  MIC: 0.015 µg/mL (≈ 0.0159 µM)
[6]
  half-life: 30.6 min
[7]
  clearance: 23 mL/min/kg
[8]
  AUC: 3760 ng·h/mL
[9]
  half-life: 46.2 min
[10]
  clearance: 26 mL/min/kg
[11]
  half-life: 204 min
[12]
  bioavailability: 65%
[13]
  concentration at 12 h: 4.33 ng/mL
[14]
  Cp: Bld
[15]
  concentration at 0.5 h: 4190 ng/g
[16]
  concentration at 6 h: 6240 ng/g
[17]
  concentration at 12 h: 366 ng/g
[18]
  concentration at 24 h: 54.6 ng/g
[19]
  concentration at 2 h: 5900 ng/g
[20]
  concentration at 6 h: 3660 ng/g
[21]
  concentration at 0.5 h: 3.26e+06 ng/g
[22]
  concentration at 12 h: 138 ng/g
[23]
  concentration at 0.5 h: 113000 ng/g
[24]
  concentration at 12 h: 114 ng/g
[25]
  concentration at 24 h: 53.9 ng/g
[26]
  concentration at 2 h: 8410 ng/g
[27]
  concentration at 24 h: 7.26 ng/g
Helicobacter pylori [28]
  Activity: <5 10^-9No_unit
Gardnerella vaginalis [29]
  Activity: <2 10^-9No_unit
Gardnerella vaginalis [30]
  Activity: <2 10^-9No_unit
Clostridioides difficile [31]
  Activity: 1 µg/mL
Helicobacter pylori [32]
  Activity: 1.94 log10CFU
